Assay results from ChEMBL document CHEMBL3817726, “Chemically Diverse Group I p21-Activated Kinase (PAK) Inhibitors Impart Acute Cardiovascular Toxicity with a Narrow Therapeutic Window” (J Med Chem, 2016).

Experiments:
[1] = molecular target: Serine/threonine-protein kinase 26 (Homo sapiens) (UniProt Q9P289); assay: Inhibition of recombinant human full length GST-tagged MST4 expressed in Baculovirus at 1 uM relative to control
[2] = molecular target: Adenosine receptor A2a (Homo sapiens) (UniProt P29274); assay: Inhibition of recombinant human adenosine A2A receptor expressed in HEK293 cells at 10 uM relative to control; type: cell-based
[3] = molecular target: Receptor-type tyrosine-protein kinase FLT3 (Homo sapiens) (UniProt P36888); assay: Inhibition of recombinant human full length His-tagged FLT3 expressed in Baculovirus at 1 uM relative to control
[4] = molecular target: Ribosomal protein S6 kinase alpha-2 (Homo sapiens) (UniProt Q15349); assay: Inhibition of recombinant human full length His-tagged RSK2 expressed in Baculovirus at 1 uM relative to control
[5] = molecular target: Tyrosine-protein kinase Lyn (Homo sapiens) (UniProt P07948); assay: Inhibition of recombinant human full length His-tagged LynB expressed in Baculovirus at 1 uM relative to control
[6] = molecular target: Serine/threonine-protein kinase 4 (Homo sapiens) (UniProt Q13043); assay: Inhibition of recombinant human full length GST-tagged MST1 expressed in Baculovirus at 1 uM relative to control
[7] = molecular target: Protein kinase C alpha type (Homo sapiens) (UniProt P17252); assay: Inhibition of recombinant human full length PKCalpha expressed in Baculovirus at 1 uM relative to control
[8] = molecular target: cAMP-dependent protein kinase catalytic subunit alpha (Homo sapiens) (UniProt P17612); assay: Inhibition of recombinant human full length His-tagged PRKACA expressed in Escherichia coli at 1 uM relative to control
[9] = molecular target: Serine/threonine-protein kinase PAK 4 (Homo sapiens) (UniProt O96013); conditions: 1 uM
[10] = molecular target: Phosphorylase b kinase gamma catalytic chain, skeletal muscle/heart isoform (Homo sapiens) (UniProt Q16816); assay: Inhibition of recombinant human full length GST-tagged PHKgamma 1 expressed in Baculovirus at 1 uM relative to control
[11] = molecular target: Tyrosine-protein kinase ABL2 (Homo sapiens) (UniProt P42684); assay: Inhibition of recombinant human full length His-tagged ARG expressed in Baculovirus at 1 uM relative to control
[12] = molecular target: 5'-AMP-activated protein kinase catalytic subunit alpha-2 (Homo sapiens) (UniProt P54646); assay: Inhibition of recombinant human PRKAA2 at 1 uM relative to control
[13] = Cmax associated with acute adverse effect in mouse at 50 mg/kg, ip; type: ADME, organism-based; design: dose 50 mg/kg, route intraperitoneal; conditions: in vivo
Procedure, shortened: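 Mouse tolerability studies tested multiple doses, given orally or intraperitoneally. Plasma drug concentrations were measured, including at a 15 min time point. The minimum concentration associated with adverse clinical signs or death was taken as the adverse Cmax and was converted to an unbound value.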

[14] = molecular target: Tyrosine-protein kinase Mer (Homo sapiens) (UniProt Q12866); assay: Inhibition of recombinant human GST-tagged Mer expressed in Baculovirus at 1 uM relative to control
[15] = molecular target: Ribosomal protein S6 kinase alpha-3 (Homo sapiens) (UniProt P51812); assay: Inhibition of recombinant human full length GST-tagged RSK3 expressed in insect cells at 1 uM relative to control
[16] = molecular target: Adenosine receptor A1 (Homo sapiens) (UniProt P30542); assay: Inhibition of recombinant human adenosine A1 receptor expressed in CHO cells at 10 uM relative to control; type: cell-based
[17] = molecular target: Testis-specific serine/threonine-protein kinase 1 (Homo sapiens) (UniProt Q9BXA7); assay: Inhibition of recombinant human full length His-tagged TSSK1 expressed in Baculovirus at 1 uM relative to control
[18] = molecular target: Tyrosine-protein kinase Yes (Homo sapiens) (UniProt P07947); assay: Inhibition of recombinant human full length GST-tagged YES expressed in Baculovirus at 1 uM relative to control
[19] = Cmax in mouse at 50 mg/kg, ip; type: ADME, organism-based; design: dose 50 mg/kg, route intraperitoneal; conditions: in vivo
[20] = molecular target: Serine/threonine-protein kinase PAK 5 (Homo sapiens) (UniProt Q9P286); assay: Inhibition of recombinant human full length His-tagged PAK5 expressed in Baculovirus at 1 uM relative to control
[21] = molecular target: Serine/threonine-protein kinase Chk2 (Homo sapiens) (UniProt O96017); assay: Inhibition of recombinant human full length His-tagged CHK2 expressed in Baculovirus at 1 uM relative to control
[22] = molecular target: MAP/microtubule affinity-regulating kinase 3 (Homo sapiens) (UniProt P27448); assay: Inhibition of recombinant human full length GST-tagged MARK3 expressed in Baculovirus at 1 uM relative to control
[23] = molecular target: Glycogen synthase kinase-3 beta (Homo sapiens) (UniProt P49841); assay: Inhibition of recombinant human full length His-tagged GSK3beta expressed in Baculovirus at 1 uM relative to control
[24] = molecular target: Sodium-dependent serotonin transporter (Homo sapiens) (UniProt P31645); assay: Inhibition of recombinant human 5HT transporter expressed in CHO cells at 10 uM relative to control; type: cell-based
[25] = molecular target: Serine/threonine-protein kinase 24 (Homo sapiens) (UniProt Q9Y6E0); assay: Inhibition of recombinant human full length GST-tagged MST3 expressed in Baculovirus at 1 uM relative to control
[26] = Fraction unbound in mouse plasma at 50 mg/kg, ip; type: ADME, organism-based
Mus musculus = assay: fCmax associated with acute adverse effect in mouse at 50 mg/kg, ip; type: ADME, organism-based; conditions: in vivo
Procedure, shortened: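 Mouse tolerability studies at multiple doses, oral or intraperitoneal. Minimum unbound plasma concentration associated with adverse effects (total Cmax converted to unbound) compared with IC50 for inhibition of MEK1 S298 phosphorylation in cells.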

[27] = molecular target: Proto-oncogene tyrosine-protein kinase Src (Homo sapiens) (UniProt P12931); assay: Inhibition of recombinant human full length His-tagged SRC expressed in Baculovirus at 1 uM relative to control
[28] = Ratio of fCmax associated with acute adverse effect in mouse at 50 mg/kg, ip to IC50 for PAK1/2-mediated phosphorylation of MEK1 at serine 298 in human EBC1 cells
Procedure, shortened: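 Mouse tolerability study run at multiple doses, here by i.p. injection. Plasma drug levels were measured, and total concentration was converted to unbound. The minimum unbound Cmax associated with adverse effects (C_max,adverse,u) was divided by the cellular IC50 for inhibition of PAK1/2-mediated MEK1 S298 phosphorylation.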

[29] = molecular target: Protein kinase C theta type (Homo sapiens) (UniProt Q04759); assay: Inhibition of recombinant human full length His-tagged PKCtheta expressed in Baculovirus at 1 uM relative to control
[30] = molecular target: Serine/threonine-protein kinase Chk1 (Homo sapiens) (UniProt O14757); assay: Inhibition of recombinant human full length His-tagged CHK1 expressed in Baculovirus at 1 uM relative to control
[31] = molecular target: Serine/threonine-protein kinase 25 (Homo sapiens) (UniProt O00506); assay: Inhibition of recombinant human full length GST-tagged YSK1 expressed in Baculovirus at 1 uM relative to control
[32] = molecular target: Serine/threonine-protein kinase MARK1 (Homo sapiens) (UniProt Q9P0L2); assay: Inhibition of recombinant human full length GST-tagged MARK1 expressed in Baculovirus at 1 uM relative to control
[33] = molecular target: CDK7/Cyclin H/MNAT1 (Homo sapiens) (UniProt P51946+P50613+P51948); assay: Inhibition of recombinant human full length His-tagged CDK7/cyclin H/MNAT1 expressed in Baculovirus at 1 uM relative to control
[34] = molecular target: Serine/threonine-protein kinase PAK 6 (Homo sapiens) (UniProt Q9NQU5); conditions: 1 uM
[35] = molecular target: Ribosomal protein S6 kinase alpha-6 (Homo sapiens) (UniProt Q9UK32); assay: Inhibition of recombinant human full length GST-tagged RSK4 expressed in Baculovirus at 1 uM relative to control
[36] = molecular target: Proto-oncogene tyrosine-protein kinase receptor Ret (Homo sapiens) (UniProt P07949); assay: Inhibition of recombinant human full length GST-tagged RET expressed in Baculovirus at 1 uM relative to control
[37] = molecular target: 5'-AMP-activated protein kinase catalytic subunit alpha-1 (Homo sapiens) (UniProt Q13131); assay: Inhibition of recombinant human PRKAA1 at 1 uM relative to control
[38] = molecular target: High affinity nerve growth factor receptor (Homo sapiens) (UniProt P04629); assay: Inhibition of recombinant human His-tagged TRKA (441 to 796 residues) expressed in Baculovirus at 1 uM relative to control

Chain of Tyrosine-protein kinase ABL2 (Homo sapiens) (P42684 whole entry): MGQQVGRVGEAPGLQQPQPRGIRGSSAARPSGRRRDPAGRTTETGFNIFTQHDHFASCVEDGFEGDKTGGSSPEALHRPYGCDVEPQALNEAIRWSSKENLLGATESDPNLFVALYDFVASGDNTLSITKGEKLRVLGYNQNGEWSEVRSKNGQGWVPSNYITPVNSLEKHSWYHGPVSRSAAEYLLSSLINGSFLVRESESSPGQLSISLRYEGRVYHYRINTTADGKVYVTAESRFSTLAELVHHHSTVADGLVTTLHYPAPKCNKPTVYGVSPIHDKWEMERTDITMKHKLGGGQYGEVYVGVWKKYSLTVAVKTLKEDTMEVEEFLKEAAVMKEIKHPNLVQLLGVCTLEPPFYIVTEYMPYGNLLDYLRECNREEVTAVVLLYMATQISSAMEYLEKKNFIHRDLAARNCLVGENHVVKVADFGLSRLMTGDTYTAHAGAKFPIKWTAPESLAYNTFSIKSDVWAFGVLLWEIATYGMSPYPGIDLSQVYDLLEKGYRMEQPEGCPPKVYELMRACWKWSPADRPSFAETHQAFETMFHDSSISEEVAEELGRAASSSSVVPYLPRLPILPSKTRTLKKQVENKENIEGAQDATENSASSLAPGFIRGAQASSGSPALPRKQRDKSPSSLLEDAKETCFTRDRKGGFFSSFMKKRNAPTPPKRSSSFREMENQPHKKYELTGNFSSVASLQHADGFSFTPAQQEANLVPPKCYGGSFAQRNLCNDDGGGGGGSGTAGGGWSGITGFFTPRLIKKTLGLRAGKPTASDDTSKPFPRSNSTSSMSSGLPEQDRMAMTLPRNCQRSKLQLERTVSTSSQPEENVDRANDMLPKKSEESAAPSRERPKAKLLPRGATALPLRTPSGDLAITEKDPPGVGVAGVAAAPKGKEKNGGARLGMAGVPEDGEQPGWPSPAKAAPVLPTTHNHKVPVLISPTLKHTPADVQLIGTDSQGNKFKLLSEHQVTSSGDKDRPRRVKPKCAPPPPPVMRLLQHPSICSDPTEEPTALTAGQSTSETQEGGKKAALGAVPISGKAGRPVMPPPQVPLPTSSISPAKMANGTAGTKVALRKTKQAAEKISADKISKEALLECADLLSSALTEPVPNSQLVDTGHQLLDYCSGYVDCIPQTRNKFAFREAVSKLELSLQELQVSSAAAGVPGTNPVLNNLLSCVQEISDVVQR
Chain of MAP/microtubule affinity-regulating kinase 3 (Homo sapiens) (P27448 whole entry, looked up): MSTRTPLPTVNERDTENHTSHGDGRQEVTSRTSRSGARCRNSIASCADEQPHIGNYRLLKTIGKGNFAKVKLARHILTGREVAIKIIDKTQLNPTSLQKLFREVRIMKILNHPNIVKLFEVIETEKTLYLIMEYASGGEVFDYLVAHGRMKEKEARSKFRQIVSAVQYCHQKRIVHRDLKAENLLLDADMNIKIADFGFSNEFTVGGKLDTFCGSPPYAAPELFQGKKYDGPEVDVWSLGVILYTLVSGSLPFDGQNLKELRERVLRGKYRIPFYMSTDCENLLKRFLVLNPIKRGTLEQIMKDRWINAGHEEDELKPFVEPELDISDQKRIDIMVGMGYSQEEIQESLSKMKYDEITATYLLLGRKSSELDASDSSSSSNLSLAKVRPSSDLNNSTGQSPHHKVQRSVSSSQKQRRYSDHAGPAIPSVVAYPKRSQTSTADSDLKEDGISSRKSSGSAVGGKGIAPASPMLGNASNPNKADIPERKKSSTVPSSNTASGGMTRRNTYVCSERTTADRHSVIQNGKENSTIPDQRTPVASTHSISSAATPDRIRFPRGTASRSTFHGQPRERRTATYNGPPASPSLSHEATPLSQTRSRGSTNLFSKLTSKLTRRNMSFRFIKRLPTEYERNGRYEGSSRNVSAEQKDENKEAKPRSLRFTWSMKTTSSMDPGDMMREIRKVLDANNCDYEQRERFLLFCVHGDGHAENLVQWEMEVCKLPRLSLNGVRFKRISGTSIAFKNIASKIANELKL
Chain of Testis-specific serine/threonine-protein kinase 1 (Homo sapiens) (Q9BXA7 whole entry): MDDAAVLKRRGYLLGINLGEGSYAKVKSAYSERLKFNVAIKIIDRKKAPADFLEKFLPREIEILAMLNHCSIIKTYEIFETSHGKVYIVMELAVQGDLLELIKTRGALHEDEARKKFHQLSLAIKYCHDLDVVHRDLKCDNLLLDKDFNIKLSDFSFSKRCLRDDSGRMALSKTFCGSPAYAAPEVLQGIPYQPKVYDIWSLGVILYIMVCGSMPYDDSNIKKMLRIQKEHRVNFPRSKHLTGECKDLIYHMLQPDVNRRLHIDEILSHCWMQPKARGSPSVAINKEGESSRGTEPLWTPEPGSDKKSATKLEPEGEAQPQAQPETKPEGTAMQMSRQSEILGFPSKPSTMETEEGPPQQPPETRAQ
Chain of Glycogen synthase kinase-3 beta (Homo sapiens) (P49841 whole entry, looked up): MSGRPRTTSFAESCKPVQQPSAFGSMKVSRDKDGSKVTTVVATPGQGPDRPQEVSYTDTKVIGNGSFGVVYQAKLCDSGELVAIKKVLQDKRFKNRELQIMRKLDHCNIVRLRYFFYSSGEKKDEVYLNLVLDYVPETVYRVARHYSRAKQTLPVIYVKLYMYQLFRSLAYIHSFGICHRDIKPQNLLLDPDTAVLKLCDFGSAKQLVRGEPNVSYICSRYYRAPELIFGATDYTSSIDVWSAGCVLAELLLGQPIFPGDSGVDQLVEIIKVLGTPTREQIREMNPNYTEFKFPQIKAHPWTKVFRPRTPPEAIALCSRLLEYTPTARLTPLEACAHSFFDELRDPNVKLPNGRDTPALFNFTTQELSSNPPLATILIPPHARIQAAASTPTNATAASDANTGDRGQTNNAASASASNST
Chain of Serine/threonine-protein kinase 26 (Homo sapiens) (Q9P289 2-416 limits assumed): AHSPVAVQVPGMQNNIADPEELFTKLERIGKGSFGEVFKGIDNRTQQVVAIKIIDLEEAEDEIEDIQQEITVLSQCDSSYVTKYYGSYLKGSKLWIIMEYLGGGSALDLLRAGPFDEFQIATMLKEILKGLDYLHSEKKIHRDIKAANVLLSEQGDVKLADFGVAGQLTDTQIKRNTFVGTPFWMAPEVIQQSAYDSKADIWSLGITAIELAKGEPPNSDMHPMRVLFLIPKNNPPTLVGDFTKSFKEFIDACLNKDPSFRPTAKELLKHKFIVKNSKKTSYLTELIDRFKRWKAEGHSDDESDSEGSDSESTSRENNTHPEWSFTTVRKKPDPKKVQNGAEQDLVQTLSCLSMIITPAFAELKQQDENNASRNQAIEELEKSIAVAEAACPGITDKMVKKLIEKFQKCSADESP
Chain of Serine/threonine-protein kinase PAK 4 (Homo sapiens) (O96013 whole entry, looked up, canonical isoform): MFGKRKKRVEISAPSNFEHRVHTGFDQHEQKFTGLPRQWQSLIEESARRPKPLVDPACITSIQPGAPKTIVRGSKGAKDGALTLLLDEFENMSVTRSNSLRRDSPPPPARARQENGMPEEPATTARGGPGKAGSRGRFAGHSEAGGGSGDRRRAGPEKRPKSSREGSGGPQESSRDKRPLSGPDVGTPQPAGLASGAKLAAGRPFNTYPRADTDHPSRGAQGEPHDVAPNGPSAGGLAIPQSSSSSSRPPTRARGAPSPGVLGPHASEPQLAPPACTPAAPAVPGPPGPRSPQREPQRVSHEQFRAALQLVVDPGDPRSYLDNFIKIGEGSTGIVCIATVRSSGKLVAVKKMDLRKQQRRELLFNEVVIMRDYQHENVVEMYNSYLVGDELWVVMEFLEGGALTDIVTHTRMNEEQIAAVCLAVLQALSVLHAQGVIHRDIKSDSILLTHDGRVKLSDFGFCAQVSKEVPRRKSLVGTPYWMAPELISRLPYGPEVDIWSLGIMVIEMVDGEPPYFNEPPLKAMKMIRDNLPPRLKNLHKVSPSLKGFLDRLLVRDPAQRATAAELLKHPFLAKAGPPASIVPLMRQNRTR
Chain of Adenosine receptor A1 (Homo sapiens) (P30542 whole entry): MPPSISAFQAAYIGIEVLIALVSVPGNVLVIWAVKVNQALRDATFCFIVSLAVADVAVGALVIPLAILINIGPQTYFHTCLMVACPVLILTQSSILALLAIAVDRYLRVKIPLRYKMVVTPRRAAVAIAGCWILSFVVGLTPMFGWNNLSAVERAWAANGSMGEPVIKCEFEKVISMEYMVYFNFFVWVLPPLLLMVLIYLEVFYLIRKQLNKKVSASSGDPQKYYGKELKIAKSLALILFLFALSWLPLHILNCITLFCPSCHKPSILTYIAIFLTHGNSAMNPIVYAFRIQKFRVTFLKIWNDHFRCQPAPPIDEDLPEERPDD
Chain of Tyrosine-protein kinase Yes (Homo sapiens) (P07947 2-543 limits assumed): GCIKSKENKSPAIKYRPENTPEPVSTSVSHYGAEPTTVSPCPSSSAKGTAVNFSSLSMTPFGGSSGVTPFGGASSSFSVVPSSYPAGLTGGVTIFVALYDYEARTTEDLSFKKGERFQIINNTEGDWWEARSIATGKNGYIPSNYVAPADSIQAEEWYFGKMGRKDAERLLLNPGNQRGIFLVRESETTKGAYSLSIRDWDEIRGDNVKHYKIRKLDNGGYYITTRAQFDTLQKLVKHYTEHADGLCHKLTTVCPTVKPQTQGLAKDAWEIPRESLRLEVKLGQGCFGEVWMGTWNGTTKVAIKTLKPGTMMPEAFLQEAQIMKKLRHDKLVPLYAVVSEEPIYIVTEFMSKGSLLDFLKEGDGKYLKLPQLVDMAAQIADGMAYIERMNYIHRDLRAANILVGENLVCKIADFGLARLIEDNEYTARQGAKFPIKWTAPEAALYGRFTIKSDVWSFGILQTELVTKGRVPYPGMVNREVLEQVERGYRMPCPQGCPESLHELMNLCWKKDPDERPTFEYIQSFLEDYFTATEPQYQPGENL
Chain of Serine/threonine-protein kinase 25 (Homo sapiens) (O00506 whole entry, looked up): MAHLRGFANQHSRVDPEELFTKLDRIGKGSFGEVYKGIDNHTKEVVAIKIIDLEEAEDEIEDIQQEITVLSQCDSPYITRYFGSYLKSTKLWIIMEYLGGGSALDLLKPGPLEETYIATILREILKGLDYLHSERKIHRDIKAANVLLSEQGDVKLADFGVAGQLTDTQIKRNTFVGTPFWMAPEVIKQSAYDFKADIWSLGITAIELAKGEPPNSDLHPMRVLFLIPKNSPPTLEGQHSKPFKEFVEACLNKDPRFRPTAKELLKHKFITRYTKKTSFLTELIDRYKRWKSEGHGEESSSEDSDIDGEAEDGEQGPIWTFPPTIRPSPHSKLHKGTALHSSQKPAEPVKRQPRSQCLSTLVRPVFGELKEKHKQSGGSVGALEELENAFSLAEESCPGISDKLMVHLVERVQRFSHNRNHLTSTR

Cc1nc(Nc2n[nH]c3c2CN(C(=O)N[C@H](CN(C)C)c2ccccc2)C3(C)C)c2sccc2n1 [PF-03758309] gave an inhibition [1] greater than 75%, an inhibition [2] greater than 75% and an inhibition [3] greater than 75%. For the same compound, the inhibition [4] was greater than 75%, the inhibition [5] was greater than 75% and the inhibition [6] was greater than 75%. The inhibition [7] was greater than 75%, the inhibition [8] was greater than 75% and the inhibition [9] was greater than 75%. For the same compound, the inhibition [10] was greater than 75%, the inhibition [11] was greater than 75% and the inhibition [12] was greater than 75%. The Cmax [13] was 10 µM, the inhibition [14] was greater than 75% and the inhibition [15] was greater than 75%. The inhibition [16] was greater than 75%, the inhibition [17] was greater than 75% and the inhibition [18] was greater than 75%. It also gave a Cmax [19] of 10 µM, an inhibition [20] greater than 75% and an inhibition [21] greater than 75%. It also gave an inhibition [22] greater than 75%, an inhibition [23] greater than 75% and an inhibition [24] greater than 75%. For the same compound, the inhibition [25] was greater than 75%, the fraction unbound [26] was 0.163 and the fCmax (Mus musculus) was 1.6 µM. It also gave an inhibition [27] greater than 75%, a Ratio [28] of 1 and an inhibition [29] greater than 75%. For the same compound, the inhibition [30] was greater than 75%, the inhibition [31] was greater than 75% and the inhibition [32] was greater than 75%. It also gave an inhibition [33] greater than 75%, an inhibition [34] greater than 75% and an inhibition [35] greater than 75%. The inhibition [36] was greater than 75%, the inhibition [37] was greater than 75% and the inhibition [38] was greater than 75%.
